Source: ChEMBL document CHEMBL1811845, “Modulation of GABAA-receptors by honokiol and derivatives: subtype selectivity and structure-activity relationship” (J Med Chem, 2011)

What was measured:
[1] = biological target: T1, Gamma-aminobutyric acid receptor subunit alpha-1/ beta-1 (Homo sapiens, UniProt P14867+P18505); assay: Modulation of GABA Aalpha1beta1 receptor expressed in Xenopus laevis oocytes assessed as potentiation of GABA-induced chloride current at holding potential -70 mV by two-microelectrode voltage clamp technique; format: cell-based, Oocyte
T1 sequence (P14867 whole entry): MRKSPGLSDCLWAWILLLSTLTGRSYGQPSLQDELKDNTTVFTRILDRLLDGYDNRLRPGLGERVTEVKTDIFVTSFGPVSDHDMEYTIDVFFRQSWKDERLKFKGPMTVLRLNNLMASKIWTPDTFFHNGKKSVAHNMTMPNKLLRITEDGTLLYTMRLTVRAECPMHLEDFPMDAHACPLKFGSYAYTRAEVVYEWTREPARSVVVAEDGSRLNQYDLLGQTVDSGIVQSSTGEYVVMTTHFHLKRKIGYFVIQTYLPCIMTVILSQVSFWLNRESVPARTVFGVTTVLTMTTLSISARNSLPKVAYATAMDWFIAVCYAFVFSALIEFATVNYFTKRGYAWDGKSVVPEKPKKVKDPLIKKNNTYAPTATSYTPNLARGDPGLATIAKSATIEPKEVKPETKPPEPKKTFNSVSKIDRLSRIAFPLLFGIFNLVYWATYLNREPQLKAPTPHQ
T1 sequence (P18505 whole entry): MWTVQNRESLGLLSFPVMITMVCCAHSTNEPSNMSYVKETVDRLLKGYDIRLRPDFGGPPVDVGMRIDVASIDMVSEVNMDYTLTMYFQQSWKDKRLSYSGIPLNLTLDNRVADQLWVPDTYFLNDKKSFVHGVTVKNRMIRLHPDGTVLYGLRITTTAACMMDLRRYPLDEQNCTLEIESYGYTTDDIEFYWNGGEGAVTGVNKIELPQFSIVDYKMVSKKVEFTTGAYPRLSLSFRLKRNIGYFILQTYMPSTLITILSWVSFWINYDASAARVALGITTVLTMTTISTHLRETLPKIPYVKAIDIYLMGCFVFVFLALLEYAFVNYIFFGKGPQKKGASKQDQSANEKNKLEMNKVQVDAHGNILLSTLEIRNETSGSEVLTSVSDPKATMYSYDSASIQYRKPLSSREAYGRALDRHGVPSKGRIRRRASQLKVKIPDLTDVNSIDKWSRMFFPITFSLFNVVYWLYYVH
Procedure, shortened: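 Stage V–VI Xenopus oocytes were injected with subunit cRNAs, with α1 and β1 mixed 3:1 for α1β1, and kept at +18 °C in modified ND96 at pH 7.4. Two-electrode voltage clamp was run at -70 mV and ambient temperature. Test GABA gave 3–7% of maximal current, set for each oocyte. Enhancement was (I(GABA+compound)/IGABA) − 1. EC50 came from a Hill fit. DMSO (max 0.3%) was matched in controls.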

[2] = biological target: T2, Gamma-aminobutyric acid receptor subunit alpha-3/ beta-2 (Homo sapiens, UniProt P34903+P47870); assay: Modulation of GABA Aalpha3beta2 receptor expressed in Xenopus laevis oocytes assessed as potentiation of GABA-induced chloride current at holding potential -70 mV by two-microelectrode voltage clamp technique; format: cell-based, Oocyte
T2 sequence (P47870 whole entry): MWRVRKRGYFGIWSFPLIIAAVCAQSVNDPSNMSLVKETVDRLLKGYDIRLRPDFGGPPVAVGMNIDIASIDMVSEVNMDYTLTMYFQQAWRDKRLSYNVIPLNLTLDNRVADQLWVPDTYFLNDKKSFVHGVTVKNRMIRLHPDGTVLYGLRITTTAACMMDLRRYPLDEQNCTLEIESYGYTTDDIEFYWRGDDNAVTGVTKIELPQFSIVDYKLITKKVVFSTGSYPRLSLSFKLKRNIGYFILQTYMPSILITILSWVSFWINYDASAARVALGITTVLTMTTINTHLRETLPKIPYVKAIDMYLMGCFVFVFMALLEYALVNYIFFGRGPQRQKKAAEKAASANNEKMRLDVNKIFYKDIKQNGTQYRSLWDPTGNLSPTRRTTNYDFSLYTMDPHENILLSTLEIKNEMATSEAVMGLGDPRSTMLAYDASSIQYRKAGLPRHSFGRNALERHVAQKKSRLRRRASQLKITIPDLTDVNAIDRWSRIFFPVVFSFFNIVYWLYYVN
T2 sequence (P34903 whole entry): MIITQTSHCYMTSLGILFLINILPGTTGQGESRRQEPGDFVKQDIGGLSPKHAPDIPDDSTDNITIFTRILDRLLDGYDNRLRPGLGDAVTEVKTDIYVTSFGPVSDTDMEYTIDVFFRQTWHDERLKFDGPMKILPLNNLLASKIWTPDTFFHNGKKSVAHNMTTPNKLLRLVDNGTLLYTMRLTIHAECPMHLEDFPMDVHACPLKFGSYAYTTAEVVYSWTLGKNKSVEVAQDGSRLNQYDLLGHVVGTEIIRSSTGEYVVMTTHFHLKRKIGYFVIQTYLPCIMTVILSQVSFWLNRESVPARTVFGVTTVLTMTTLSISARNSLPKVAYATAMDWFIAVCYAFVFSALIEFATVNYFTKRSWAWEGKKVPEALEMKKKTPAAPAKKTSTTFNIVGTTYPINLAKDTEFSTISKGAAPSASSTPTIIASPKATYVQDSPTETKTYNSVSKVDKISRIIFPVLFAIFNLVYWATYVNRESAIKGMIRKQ
Procedure, shortened: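 Stage V–VI Xenopus oocytes, defolliculated with 2 mg/mL collagenase, injected with α(1, 2, 3 or 5) and β2 cRNAs mixed 1:1, then kept at 18 °C in ND96 (pH 7.4). Enhancement = I(GABA+compound)/IGABA − 1. Curves were Hill-fitted for EC50. Bath DMSO was at most 0.3%, matched in controls.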

[3] = biological target: Gamma-aminobutyric acid receptor subunit alpha-5/beta-2 (Homo sapiens) (UniProt P47870+P31644); assay: Modulation of GABA Aalpha5beta2 receptor expressed in Xenopus laevis oocytes assessed as potentiation of GABA-induced chloride current at holding potential -70 mV by two-microelectrode voltage clamp technique relative to GABA; format: cell-based; details: Oocyte
Procedure, shortened: (§1)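 Oocytes were injected with α1, α2, α3 or α5 plus β2 cRNA at a 1:1 ratio and stored at 18 °C in ND96, pH 7.4. Enhancement was (I(GABA+compound)/IGABA)−1, and concentration-response data were Hill-fitted for EC50 and nH. Matched DMSO was ≤0.3%.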

[4] = biological target: GABA-A receptor; GABA-A site (alpha1/beta2 interface) (Homo sapiens) (UniProt P14867+P47870); assay: Modulation of GABA Aalpha1beta2 receptor expressed in Xenopus laevis oocytes assessed as potentiation of GABA-induced chloride current at holding potential -70 mV by two-microelectrode voltage clamp technique relative to GABA; format: cell-based; details: Oocyte; procedure, shortened: as §1
[5] = biological target: Gamma-aminobutyric acid receptor subunit alpha-2/beta-2 (Homo sapiens) (UniProt P47870+P47869); assay: Modulation of GABA Aalpha2beta2 receptor expressed in Xenopus laevis oocytes assessed as potentiation of GABA-induced chloride current at holding potential -70 mV by two-microelectrode voltage clamp technique relative to GABA; format: cell-based; details: Oocyte; procedure, shortened: as §1

Structure (SMILES): C=CCc1ccc(O)c(-c2ccc(O)c(CC=C)c2)c1 [HONOKIOL]
- EC50 [1]: 57 µM
- EC50 [2]: 52.4 µM
- Smax [3]: 347%
- Smax [4]: 1030%
- Smax [5]: 1130%
